Experimental data of several laboratories.
Each line is one published result; the experiments were not run side by side.
Observed: cell growth or viability

Compound	cell line	technique	tested at	time	quantity	result
Cc1cc(C)n(Cn2ccnc2)n1	SH-SY5Y	MTT		24 h	IC50	50.3 µM
C[C@H](Nc1ccc2c(c1)OCCn1cc(N3C(=O)OC[C@H]3C(F)F)nc1-2)C(N)=O	EFM-19	ATP luminescence		5 days	EC50	0.0312 µM
COc1ccc(C[C@H](N)C(=O)N[C@H]2[C@@H](O)[C@H](n3cnc4c(N(C)C)ncnc43)O[C@@H]2CO)cc1	J774.1	resazurin		72 h	IC50	1.36 µM
CNC(=O)c1cc(Oc2ccc(NC(=O)Nc3ccc(Cl)c(C(F)(F)F)c3)cc2)ccn1	PLC-PRF-5	imaging		72 h	IC50	4.08 µM
Cc1nc(NC(=O)N2CCC[C@H]2C(N)=O)sc1-c1ccnc(C(C)(C)C(F)(F)F)c1	EFM-19	ATP luminescence		5 days	EC50	0.38 µM
CN(C)CCNC(=O)c1cccn2c(=O)c3cc4ccccc4cc3nc12	PLC-PRF-5	imaging		72 h	IC50	16.2 µM
Cc1nc(Nc2ncc(C(=O)Nc3c(C)cccc3Cl)s2)cc(N2CC[C@H](O)C2)n1	SUP-B15	ATP luminescence	10 µM	72 h	inhibition	66%
Cc1cc(Cn2ccnc2)nn1C	SH-SY5Y	MTT		24 h	IC50	487 µM
